Results published in ChEMBL document CHEMBL4622869, “Discovery and structure-activity relationships study of positive allosteric modulators of the M3 muscarinic acetylcholine receptor” (Bioorg Med Chem, 2020).

Key:
[1] = biological target: Muscarinic acetylcholine receptor M3 (Rattus norvegicus) (UniProt P08483); experiment: Positive allosteric modulation of muscarinic acetylcholine receptor M3 in Sprague-Dawley rat urinary bladder assessed as increase in 8 Hz electrical field stimulation-induced bladder contraction by measuring tension of isolated bladder contraction at 1 uM (reference value: 2.21 +/- 0.26 g)
Outline: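 Female Sprague-Dawley rats, 9–10 weeks old. Longitudinal bladder strips (~10×2 mm) in Krebs at 37°C, gassed with 95% O2/5% CO2. EFS at 8 Hz, 10 s trains, 0.3 ms pulses, voltage set to give about half-maximal response. Drug added cumulatively at 1, 3 and 10 μM, 10 stimulations per concentration. Contraction = peak minus basal tone, averaged over the last 3 contractions and compared with pre-drug value (n=7).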

[2] = biological target: T1, Muscarinic acetylcholine receptor M2 (Rattus norvegicus) (UniProt P10980); experiment: (§1) Positive allosteric modulation of recombinant rat muscarinic acetylcholine receptor M2 expressed in CHOK1 cells coexpressing G-alpha16 assessed as increase in carbachol-induced intracellular calcium flux at 10 uM preincubated for 5 mins followed by carbachol addition by Fluo4-AM dye based FLIPR assay relative to carbachol; type: functional, cell-based; conditions: CHO-K1
T1 sequence (whole entry): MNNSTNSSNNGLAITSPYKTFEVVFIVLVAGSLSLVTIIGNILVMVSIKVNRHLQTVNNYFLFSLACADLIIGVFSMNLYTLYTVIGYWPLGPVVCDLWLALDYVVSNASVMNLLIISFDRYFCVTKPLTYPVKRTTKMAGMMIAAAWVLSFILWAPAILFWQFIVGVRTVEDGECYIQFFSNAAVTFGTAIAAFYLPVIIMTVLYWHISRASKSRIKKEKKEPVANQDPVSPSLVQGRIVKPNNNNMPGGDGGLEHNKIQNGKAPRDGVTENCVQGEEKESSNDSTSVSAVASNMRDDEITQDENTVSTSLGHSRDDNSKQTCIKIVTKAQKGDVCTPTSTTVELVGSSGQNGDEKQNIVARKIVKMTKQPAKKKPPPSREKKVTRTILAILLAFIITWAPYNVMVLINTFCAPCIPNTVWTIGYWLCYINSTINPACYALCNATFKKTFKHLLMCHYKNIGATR
Outline: (§2)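 CHO-K1 cells stably expressing human or rat M1–M5; M2 and M4 lines also co-express human Gα16. Cells loaded with 3.1 μM Fluo-4 AM in HBSS/20 mM HEPES pH 7.5/BSA/2.5 mM probenecid for ~2 h at room temperature. Test substance at 10 μM final, then carbachol (0.0024 nM–100 μM) ~5 min later; Ca2+ read by FLIPR Tetra. Fold shift = carbachol EC50 without / with test substance, from logistic fits.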

[3] = biological target: T2, Muscarinic acetylcholine receptor M4 (Homo sapiens) (UniProt P08173); experiment: as §1, with “human” for “rat”, “M4” for “M2”; type: functional, cell-based; conditions: CHO-K1; outline: as §2
T2 sequence (whole entry): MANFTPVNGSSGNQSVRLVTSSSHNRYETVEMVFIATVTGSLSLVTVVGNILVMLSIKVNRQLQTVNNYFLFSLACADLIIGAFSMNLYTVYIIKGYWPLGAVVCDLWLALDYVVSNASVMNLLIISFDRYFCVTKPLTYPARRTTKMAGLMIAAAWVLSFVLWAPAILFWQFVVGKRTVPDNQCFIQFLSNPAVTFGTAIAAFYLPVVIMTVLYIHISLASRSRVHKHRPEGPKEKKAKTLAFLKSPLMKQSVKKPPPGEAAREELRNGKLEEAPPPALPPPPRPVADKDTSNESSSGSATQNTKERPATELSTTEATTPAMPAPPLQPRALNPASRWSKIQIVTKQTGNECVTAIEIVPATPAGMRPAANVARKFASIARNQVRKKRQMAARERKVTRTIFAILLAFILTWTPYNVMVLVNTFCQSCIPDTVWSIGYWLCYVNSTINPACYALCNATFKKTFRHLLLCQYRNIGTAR

Thrombopoietin receptor = biological target: T3, Thrombopoietin receptor (Homo sapiens, UniProt P40238); experiment: Agonist activity at recombinant human c-Mpl receptor transfected in BA/F3 cells assessed as increase in cell proliferation by cell counting analysis; type: cell-based; conditions: baf3
T3 sequence (P40238 whole entry): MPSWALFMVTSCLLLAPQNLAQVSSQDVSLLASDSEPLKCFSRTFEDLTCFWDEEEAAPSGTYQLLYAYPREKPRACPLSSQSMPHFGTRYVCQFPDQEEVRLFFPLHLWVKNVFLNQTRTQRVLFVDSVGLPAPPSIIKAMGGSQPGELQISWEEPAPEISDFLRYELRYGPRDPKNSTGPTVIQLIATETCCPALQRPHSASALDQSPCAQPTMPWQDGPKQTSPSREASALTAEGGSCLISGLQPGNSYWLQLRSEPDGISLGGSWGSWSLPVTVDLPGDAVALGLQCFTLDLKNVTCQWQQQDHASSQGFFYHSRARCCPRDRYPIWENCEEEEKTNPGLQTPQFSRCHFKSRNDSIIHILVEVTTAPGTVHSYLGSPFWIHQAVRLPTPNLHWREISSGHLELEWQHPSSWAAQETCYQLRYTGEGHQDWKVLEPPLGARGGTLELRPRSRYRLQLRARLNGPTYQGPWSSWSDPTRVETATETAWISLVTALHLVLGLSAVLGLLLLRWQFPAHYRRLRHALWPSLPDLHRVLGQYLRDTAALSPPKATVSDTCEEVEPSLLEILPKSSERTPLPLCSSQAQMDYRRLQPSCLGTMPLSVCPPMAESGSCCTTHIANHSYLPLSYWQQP
Outline: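 Ba/F3 cells stably transfected with human c-Mpl by electroporation with blasticidin selection. 1×10^4 cells/well in RPMI-1640 with 10% FBS, with test substance (100 nM to 10 μM final), overnight at 37°C in 5% CO2. Cell Counting Kit added for about 5 h, then A450 read. Scale: untreated wells 0%, reference c-Mpl agonist at 1 μM 100%. EC30 from logistic regression.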

[4] = Cmax in Crl:CD(SD) rat at 1 mg/kg, po measured up to 24 hrs by LC-MS/MS analysis; type: ADME, organism-based; set-up: dose 1 mg/kg, route oral; conditions: in vivo
Outline: (§3)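 Male Crl:CD(SD) rats, 8 weeks old, food deprived (n=4); iv 0.3 mg/kg or po 1 mg/kg in DMF/propylene glycol/water for injection (1/1/8) containing 1 M NaOH (2 equivalents). Plasma sampled to 24 h, assayed by validated LC-MS/MS. Parameters from each animal by noncompartmental analysis, reported as means.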

[5] = AUCinfinity in Crl:CD(SD) rat at 1 mg/kg, po measured up to 24 hrs by LC-MS/MS analysis; type: ADME, organism-based; set-up: dose 1 mg/kg, time infinity, route oral; conditions: in vivo; outline: as §3
[6] = Half life in Crl:CD(SD) rat at 1 mg/kg, po measured up to 24 hrs by LC-MS/MS analysis; type: ADME, organism-based; conditions: in vivo; outline: as §3
[7] = Total clearance in Crl:CD(SD) rat at 0.3 mg/kg, iv measured up to 24 hrs by LC-MS/MS analysis; type: ADME, organism-based; conditions: in vivo; outline: as §3
[8] = Volume of distribution at steady state in Crl:CD(SD) rat at 0.3 mg/kg, iv measured up to 24 hrs by LC-MS/MS analysis; type: ADME, organism-based; conditions: in vivo, read-out: Vdss; outline: as §3

Sequence of Muscarinic acetylcholine receptor M3 (Rattus norvegicus) (P08483 whole entry, looked up): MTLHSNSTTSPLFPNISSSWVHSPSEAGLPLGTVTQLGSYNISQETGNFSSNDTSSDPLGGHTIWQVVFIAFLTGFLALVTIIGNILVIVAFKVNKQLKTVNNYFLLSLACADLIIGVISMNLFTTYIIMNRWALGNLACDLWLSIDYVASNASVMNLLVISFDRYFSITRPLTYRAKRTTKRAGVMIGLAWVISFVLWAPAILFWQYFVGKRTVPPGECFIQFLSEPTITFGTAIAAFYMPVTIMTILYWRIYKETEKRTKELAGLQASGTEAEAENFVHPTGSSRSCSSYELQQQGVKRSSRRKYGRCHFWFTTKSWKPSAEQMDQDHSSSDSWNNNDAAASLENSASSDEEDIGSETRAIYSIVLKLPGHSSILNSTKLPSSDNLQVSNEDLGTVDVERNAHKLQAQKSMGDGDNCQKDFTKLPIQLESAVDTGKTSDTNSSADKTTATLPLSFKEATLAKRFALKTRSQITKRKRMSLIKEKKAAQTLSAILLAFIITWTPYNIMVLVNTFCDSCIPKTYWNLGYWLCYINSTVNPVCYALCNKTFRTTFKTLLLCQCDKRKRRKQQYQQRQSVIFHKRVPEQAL

For CC[C@@H]1CCCN1Cc1sc(NC(=O)c2cnc(N3CCC(C(=O)O)CC3)cn2)nc1-c1ccc(OC)c(C(F)(F)F)c1.Cl.Cl, which Activity [1] is on record?
The Activity was 2.34 g.

And the fold change (FC) [2]?
Its fold change (FC) is 1.6.

What about the fold change (FC) [3] of the same molecule?
Its fold change (FC) is 1.

What about the EC30 (Thrombopoietin receptor) of the same molecule?
Its EC30 is over 10 µM.

What about the Cmax [4] of the same molecule?
Its Cmax is 85.3 ng/mL.

And the AUC(0-inf) [5]?
Its AUC(0-inf) is 209 ng·h/mL.

What about the half-life [6] of the same molecule?
Its half-life is 2.16 h.

What about the clearance [7] of the same molecule?
Its clearance is 15.3 mL/min/kg.

What about the Vd [8] of the same molecule?
The Vd was 1.59 L/kg.
